According to ChEMBL document CHEMBL1135931, “Rational design, synthesis, and biological activity of novel conformationally restricted vitamin D analogues, (22R)- and (22S)-22-ethyl-1,25-dihydroxy-23,24-didehydro-24a,24b-dihomo-20-epivitamin D(3)” (2002):

Experiments:
[1] = tested on: HL-60; test: Differentiation activity of human promyelocytic leukemia cells (HL-60) determined by an NBT reduction assay method; format: functional
[2] = tested on: Rattus norvegicus; test: Calcemic activity (in vivo bone calcium mobilization) was measured by the rise in serum calcium in vitamin D and Ca deficient rats by colorimetric assay; format: functional; design: concentration or dose not given beside the values
How it was run: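 Weanling male rats on vitamin D-deficient low-calcium diet (0.03% Ca, 0.6% P) for 3 weeks; single intravenous dose of 1 μg analogue in ethanol (50 μL) or vehicle alone. Serum calcium read colorimetrically (o-cresolphthalein complexone) at 0, 6, 12, 24 and 48 h post-dose; activity expressed as percent of 1,25-(OH)2D3.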

[3] = tested on: C3H 10T1/2; test: Cells were harvested and were assayed for luciferase and -galactosidase activities (Transcriptional activity); format: functional, Mus musculus
How it was run: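 10T1/2 cells in DMEM with 10% charcoal-stripped FBS, 37 °C, 5% CO2; calcium-phosphate transfection 12 h with SPP×3-TK-LUC reporter, pCMX-β-GAL internal control, pUC18 carrier. Ligand 10^-11 to 10^-7 M for 48 h; luciferase normalized to β-galactosidase, duplicate points. Relative activity taken at ED50, as percent of 1,25-(OH)2D3.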

[4] = target: T1, Vitamin D3 receptor (Bos taurus) (UniProt Q28037); test: Relative affinity for bovine thymus Vitamin D3 receptor (VDR)
T1 sequence (whole entry): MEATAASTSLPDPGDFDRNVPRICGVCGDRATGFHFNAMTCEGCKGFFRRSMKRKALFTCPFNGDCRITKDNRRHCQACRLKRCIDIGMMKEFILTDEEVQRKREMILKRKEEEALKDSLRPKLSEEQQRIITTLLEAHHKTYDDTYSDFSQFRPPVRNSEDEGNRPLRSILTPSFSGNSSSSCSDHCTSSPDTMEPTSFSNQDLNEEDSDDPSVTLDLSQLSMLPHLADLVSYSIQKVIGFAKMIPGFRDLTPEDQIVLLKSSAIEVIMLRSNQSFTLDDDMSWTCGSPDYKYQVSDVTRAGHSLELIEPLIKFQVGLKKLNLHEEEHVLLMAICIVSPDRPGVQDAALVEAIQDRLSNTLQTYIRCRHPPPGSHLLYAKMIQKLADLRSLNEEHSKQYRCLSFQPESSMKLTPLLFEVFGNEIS
How it was run: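 Bovine thymus VDR in 0.05 M phosphate pH 7.4, 0.3 M KCl, 5 mM DTT; incubated with 0.1 nM [3H]-1,25-(OH)2D3 plus graded analogue, 19 h at 4 °C. Dextran-coated charcoal separation 20 min at 4 °C, centrifuge 1000g 10 min, supernatant counted; duplicate. Relative affinity at 50% displacement, as percent of 1,25-(OH)2D3.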

Structure (SMILES)	Activity [4] [%]	Activity [1] [%]	Activity [2] [%]	Activity [3] [%]
C=C1/C(=C\C=C2/CCC[C@]3(C)[C@@H]([C@@H](C)[C@H](C)CCC(C)(C)O)CC[C@@H]23)C[C@@H](O)C[C@@H]1O	1100	12000	220	10000
C=C1/C(=C\C=C2/CCC[C@]3(C)[C@@H]([C@@H](C)[C@@H](/C=C/CCC(C)(C)O)CC)CC[C@@H]23)C[C@@H](O)C[C@@H]1O	14	9800	140	2500
C=C1/C(=C\C=C2/CCC[C@]3(C)[C@@H]([C@@H](C)[C@H](/C=C/CCC(C)(C)O)CC)CC[C@@H]23)C[C@@H](O)C[C@@H]1O	0.2	77	38	33

The next lines start with results.

Activity [4] [%]	Structure (SMILES)	Activity [1] [%]	Activity [2] [%]	Activity [3] [%]
100	C=C1/C(=C\C=C2/CCC[C@]3(C)[C@@H]([C@H](C)CCCC(C)(C)O)CC[C@@H]23)C[C@@H](O)C[C@@H]1O [CALCITRIOL]	100	100	100
0.4	C=C1/C(=C\C=C2/CCC[C@]3(C)[C@@H]([C@@H](C)[C@@H](C)CCC(C)(C)O)CC[C@@H]23)C[C@@H](O)C[C@@H]1O	8	5	3
